A short description of series [1]: Antioxidant activity assessed as inhibition of ABTS radical cation generation at 1 mg/ml by colorimetric method relative to control. It is filed as physicochemical. An outline of the steps:
(§1)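 ABTS radical cation solution read at 734 nm. Test samples were added as a 1 mg/ml solution in MeOH/buffer (1:1 v/v); ascorbic acid (2 mM solution) and curcumin (1 mg/ml) were the standards. % inhibition = (Acontrol − Atest)/Acontrol × 100. Blank was solvent without ABTS.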

Series [2] in a line: Cytotoxicity against mouse EAC cells assessed as dead cells at 100 uM after 24 hrs by trypan blue dye exclusion method relative to control. The class given is functional, Ehrlich. An outline of the steps: (§2)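 EAC cells came from ascitic fluid of female Swiss albino mice 7-8 days after inoculation and were washed in HEPES-buffered Hanks' salt solution. They were preincubated 24 h in RPMI 1640 with 10% fetal calf serum at 2 × 10⁵ cells/ml, 37 °C, 5% CO₂. Cells were then exposed to drug for 24 h, PBS-washed and counted by trypan blue exclusion. Survival = viable T/C × 100; triplicate mean.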

The nature of series [3]: Cytotoxicity against mouse EAC cells assessed as dead cells at 25 uM after 24 hrs by trypan blue dye exclusion method relative to control. It is filed as functional, Ehrlich. In outline:
as §2

Series [4] in a line: Cytotoxicity against mouse EAC cells assessed as dead cells at 50 uM after 24 hrs by trypan blue dye exclusion method relative to control. It is filed as functional, Ehrlich. An outline of the steps:
as §2

A short description of series [5]: Antitumor activity against mouse EAC cells allografted in Swiss albino mouse assessed as tumor growth inhibition at 75 mg/kg, po administered for 21 days measured 21 day post dose relative to control. The class given is functional. The settings on record: Ehrlich, 504 h, read-out: TGI. An outline of the steps:
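EAC was kept by i.p. passage in female Swiss albino mice. Washed ascitic cells (5 × 10⁵ viable per 0.1 ml saline) were injected s.c. At 50–100 mm³, mice were split into groups of 10 and given compound 75 mg/kg orally in CMC for 21 consecutive days; controls got saline 5 ml/kg. Tumor size was read at day 0 and day 21. Inhibition was derived from ΔT/ΔC × 100.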

Series [6] is described as follows: Antioxidant activity assessed as inhibition of ABTS radical cation generation at 2 mM by colorimetric method relative to control. The settings on record: 2000 µM. The class given is physicochemical. In outline: as §1

Turning to `COc1cc(/C=C/C(=O)CC(=O)/C=C/c2ccc(O)c(OC)c2)ccc1O` [CURCUMIN], in series [1], the “inhibition (INH)” value was 86.6%.
Turning to `COc1ccc(/C=C2\CCCc3c2nc(N)c(C#N)c3-c2ccc(OC)c(OC)c2)cc1OC`, the “inhibition (INH)” value in series [1] is given as 9.73%. Further, the values for the Activity in series [2], in series [3] and in series [4] were 84.2%, 24.9% and 45.1%, respectively.
Turning to `COc1ccc(/C=C/C2=NN(C(N)=S)C(c3ccc(OC)cc3)C2)cc1` (stereo not given), the “inhibition (INH)” value in series [1] is on record as 84.52%. Besides, the Activity is 98% in series [2], 28.7% in series [3] and 57.5% in series [4]. Besides, in series [5], the inhibition in vivo at 75 mg/kg was determined as 76%.
With `O=C1O[C@H]([C@@H](O)CO)C(O)=C1O` [ASCORBIC ACID], in series [6], the “inhibition (INH)” value turned out to be 88.34%.
On to `COc1ccc(/C=C/C2=NN(c3nc(-c4ccccc4)cs3)C(c3ccc(OC)cc3)C2)cc1` (stereo not given), for which the “inhibition (INH)” value in series [1] is 76%. The Activity in series [2] worked out at 98.3%; in series [3], 30.4%; in series [4], 61.6%. For the same compound, the inhibition in vivo at 75 mg/kg in series [5] is 65%.
In the same order, the values of `COc1ccc(/C=C2\CN(C)CC3C2=NN(c2nc(-c4ccc(Cl)cc4)cs2)C3c2ccc(OC)cc2)cc1` (stereo not given) are 69.56%, 97.9%, 29.2%, 58% and 70%.
As for `N#Cc1c(N)nc2c(c1-c1ccc(O)cc1)CCC/C2=C\c1ccc(O)cc1`, the “inhibition (INH)” value in series [1] came to 8.69%. Also, the Activity in series [2] came to 81%; in series [3], 21.7%; in series [4], 43.4%.
With `CCN1C/C(=C\c2ccc(OC)cc2)C2=NN(C(N)=S)C(c3ccc(OC)cc3)C2C1` (stereo not given), the “inhibition (INH)” value in series [1] was 88.17%. In addition, the Activity in series [2] is 99%; in series [3], 31.7%; in series [4], 66.5%. Also, the inhibition in vivo at 75 mg/kg in series [5] was 77%.
In the same order, the values of `CCN1C/C(=C\c2ccc(OC)cc2)C2=NN(c3nc(-c4ccc(Cl)cc4)cs3)C(c3ccc(OC)cc3)C2C1` (stereo not given) are 82.6%, 100%, 98.3%, 100% and 82%.
With `COc1ccc(/C=C2\CCC3C2=NN(c2nc(-c4ccc(Cl)cc4)cs2)C3c2ccc(OC)cc2)cc1` (stereo not given), the “inhibition (INH)” value in series [1] worked out at 27.47%. For the same compound, the Activity is 93.5% in series [2], 25% in series [3] and 47.1% in series [4].
In the same order, the values of `COc1ccc(/C=C2\CCCC3C2=NN(C2=NC(=O)/C(=C/c4ccc(Cl)cc4)S2)C3c2ccc(OC)cc2)cc1` (stereo not given) are 25.73%, 84%, 23.8% and 46%.
As to `COc1ccc(/C=C2\CCCC3C2=NN(C2=NC(=O)/C(=C/c4ccc(Br)cc4)S2)C3c2ccc(OC)cc2)cc1` (stereo not given), the “inhibition (INH)” value in series [1] was determined as 5.21%. Moreover, the Activity is recorded as 81.6% in series [2], 22% in series [3] and 43.8% in series [4].
In the same order, the values of `CCN1C/C(=C\c2ccc(OC)cc2)C2=NN(c3nc(-c4ccccc4)cs3)C(c3ccc(OC)cc3)C2C1` (stereo not given) are 60.52%, 95.4%, 27.8% and 50.2%.
As to `COc1ccc(/C=C2\CCCC3C2=NN(C2=NC(=O)/C(=C/c4ccc(OC)c(OC)c4)S2)C3c2ccc(OC)cc2)cc1` (stereo not given), the “inhibition (INH)” value in series [1] was determined as 19.13%. The values for the Activity in series [2], in series [3] and in series [4] were 75.8%, 20.4% and 40%, respectively.
For `COc1cc(/C=C2\CCCc3c2nc(N)c(C#N)c3-c2ccc(O)c(OC)c2)ccc1O`, the “inhibition (INH)” value in series [1] is listed as 46.6%. Also, the figures for the Activity in series [2], in series [3] and in series [4] were 99.7%, 60.2% and 84%, respectively. Moreover, the inhibition in vivo at 75 mg/kg in series [5] stood at 80%.

The values are drawn from ChEMBL document CHEMBL3612035, “Synthesis and biological evaluation of new curcumin analogues as antioxidant and antitumor agents: molecular modeling study” (Eur J Med Chem, 2015).
